Data taken from ChEMBL document CHEMBL4699426, “A practical synthesis of amino limonin/deoxylimonin derivatives as effective mitigators against inflammation and nociception” (2020).

Legend:
[1] = system: Mus musculus; assay: Antiinflammatory activity in mouse model of xylene-induced ear swelling assessed as inhibition of swelling by measuring weight of the ear at 100 mg/kg, ig pretreated for 90 mins followed by xylene challenge and measured after 30 mins relative to control; assay type: functional; settings: po, 2 h, time 120 min
How it was run: (§1)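 Xylene ear swelling in mice. Test compounds 100 mg/kg i.g., naproxen 150 mg/kg i.g., all suspended in 0.5% CMC-Na; vehicle group got CMC-Na alone. 90 min after dosing, 25 ul xylene applied to both surfaces of right ear; left ear unstimulated. Killed 30 min later; 8 mm punches from both ears weighed; swelling taken against left ear weight.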

[2] = system: Mus musculus; assay: Analgesic activity in mouse model of acetic-acid-induced writhing assessed as inhibition of writhing numbers at 70 mg/kg, po pretreated with compound followed by acetic acid challenge and measured after 30 mins relative to control; assay type: functional; settings: 0.5 h
How it was run: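 Acetic acid writhing in mice. Oral dosing (70 mg/kg test compounds or limonin; 200 mg/kg aspirin); vehicle controls got 0.5% CMC-Na. 30 min later 0.6% acetic acid, 10 ml/kg i.p. Each animal held in its own box and observed for 15 min; writhing and stretching counted; result as percent change from vehicle writhing controls.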

[3] = system: Mus musculus; assay: Antiinflammatory activity in ICR mouse model of carrageenan-induced paw edema assessed as paw edema inhibition rate at 100 mg/kg, po pretreated with compound followed by carrageenan challenge and measured after 3 hrs post-treatment by dial thickness gage; assay type: functional
How it was run: (§2)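 ICR male mice, 8 per group, randomized, acclimated at least one week, 12 h light/dark, 22 ± 1 °C. Dosed intragastrically at 25, 50 or 100 mg/kg; indomethacin 22 mg/kg i.g. as reference; olive oil as vehicle. 30 min later, 1% fresh carrageenan in saline injected subplantar into right hind paw. Paw thickness read by dial gauge before injection and at 1, 2, 3 and 4 h; percent increase over pre-injection value.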

[4] = system: Mus musculus; assay: Antiinflammatory activity in ICR mouse model of carrageenan-induced paw edema assessed as paw edema inhibition rate at 50 mg/kg, po pretreated with compound followed by carrageenan challenge and measured after 2 hrs post-treatment by dial thickness gage; assay type: functional; how it was run: as §2
[5] = system: Mus musculus; assay: Antiinflammatory activity in ICR mouse model of carrageenan-induced paw edema assessed as paw edema inhibition rate at 25 mg/kg, po pretreated with compound followed by carrageenan challenge and measured after 1 hr post-treatment by dial thickness gage; assay type: functional; how it was run: as §2
[6] = system: Mus musculus; assay: Antiinflammatory activity in ICR mouse model of carrageenan-induced paw edema assessed as paw edema inhibition rate at 100 mg/kg, po pretreated with compound followed by carrageenan challenge and measured after 2 hrs post-treatment by dial thickness gage; assay type: functional; how it was run: as §2
[7] = system: Mus musculus; assay: Antiinflammatory activity in ICR mouse model of carrageenan-induced paw edema assessed as paw edema inhibition rate at 25 mg/kg, po pretreated with compound followed by carrageenan challenge and measured after 3 hrs post-treatment by dial thickness gage; assay type: functional; how it was run: as §2
[8] = system: Mus musculus; assay: Antiinflammatory activity in ICR mouse model of carrageenan-induced paw edema assessed as paw edema inhibition rate at 50 mg/kg, po pretreated with compound followed by carrageenan challenge and measured after 1 hr post-treatment by dial thickness gage; assay type: functional; how it was run: as §2
[9] = system: Mus musculus; assay: Antiinflammatory activity in ICR mouse model of carrageenan-induced paw edema assessed as paw edema inhibition rate at 50 mg/kg, po pretreated with compound followed by carrageenan challenge and measured after 3 hrs post-treatment by dial thickness gage; assay type: functional; how it was run: as §2
[10] = system: Mus musculus; assay: Antiinflammatory activity in ICR mouse model of carrageenan-induced paw edema assessed as paw edema inhibition rate at 100 mg/kg, po pretreated with compound followed by carrageenan challenge and measured after 4 hrs post-treatment by dial thickness gage; assay type: functional; how it was run: as §2
[11] = system: Mus musculus; assay: Antiinflammatory activity in ICR mouse model of carrageenan-induced paw edema assessed as paw edema inhibition rate at 25 mg/kg, po pretreated with compound followed by carrageenan challenge and measured after 2 hrs post-treatment by dial thickness gage; assay type: functional; how it was run: as §2
[12] = system: Mus musculus; assay: Antiinflammatory activity in ICR mouse model of carrageenan-induced paw edema assessed as paw edema inhibition rate at 50 mg/kg, ig pretreated with compound followed by carrageenan challenge and measured after 4 hrs post-treatment by dial thickness gage; assay type: functional; settings: po; how it was run: as §2
[13] = system: Mus musculus; assay: Antiinflammatory activity in ICR mouse model of carrageenan-induced paw edema assessed as paw edema inhibition rate at 100 mg/kg, po pretreated with compound followed by carrageenan challenge and measured after 1 hr post-treatment by dial thickness gage; assay type: functional; how it was run: as §2
[14] = system: Mus musculus; assay: Antiinflammatory activity in po dosed ICR mouse model of carrageenan-induced paw edema assessed as paw edema inhibition rate pretreated with compound followed by carrageenan challenge and measured after 4 hrs post-treatment by dial thickness gage; assay type: functional, organism-based; settings: dose mg/kg 25-100, time 4.0 hrs; how it was run: as §2
[15] = system: Mus musculus; assay: Antiinflammatory activity in ICR mouse model of carrageenan-induced paw edema assessed as paw edema inhibition rate at 25 mg/kg, po pretreated with compound followed by carrageenan challenge and measured after 4 hrs post-treatment by dial thickness gage; assay type: functional; settings: 2 h, dose mg/kg 25-100; how it was run: as §2
[16] = system: Mus musculus; assay: Antiinflammatory activity in mouse model of xylene-induced ear swelling assessed as inhibition of swelling by measuring weight of the ear at 100 mg/kg, ig pretreated for 90 mins followed by xylene challenge and measured after 30 mins relative to deoxy-limonin; assay type: functional; settings: time 120 min, 2 h; how it was run: as §1
[17] = species on record: Mus musculus; assay: animal or person; settings: po, 2 h, read-out: INH

Q: Which results are given for `CC1(C)OC(CCNCc2ccc(F)cc2)C2(CO)[C@H]3CC[C@]4(C)C(=CC(=O)O[C@H]4c4ccoc4)[C@]3(C)C(=O)C[C@@H]12` (stereo partly specified)?
A: inhibition in vivo at 100 mg/kg [1]: 29.5%; inhibition in vivo at 70 mg/kg [2]: 37%

Q: Which inhibition in vivo at 100 mg/kg [1] does the source give for `COc1cccc(CCNCCC2OC(C)(C)[C@@H]3CC(=O)[C@]4(C)[C@H](CC[C@@]5(C)[C@H](c6ccoc6)OC(=O)[C@H]6O[C@]654)C23CO)c1` (stereo partly specified) here?
A: 17%

Q: And the inhibition in vivo at 70 mg/kg [2]?
A: 58.7%

Q: Which inhibition in vivo at 100 mg/kg [3] does the source give for `COc1ccc(CNCCC2OC(C)(C)[C@@H]3CC(=O)[C@]4(C)[C@H](CC[C@@]5(C)[C@H](c6ccoc6)OC(=O)[C@H]6O[C@]654)C23CO)cc1` (stereo partly specified) here?
A: 41.4%

Q: What about the inhibition in vivo at 50 mg/kg [4] of the same molecule?
A: 33.3%

Q: What about the inhibition in vivo at 25 mg/kg [5] of the same molecule?
A: 43.4%

Q: What about the inhibition in vivo at 100 mg/kg [6] of the same molecule?
A: 62%

Q: And the inhibition in vivo at 25 mg/kg [7]?
A: 9.77%

Q: What about the inhibition in vivo at 50 mg/kg [8] of the same molecule?
A: 44.6%

Q: And the inhibition in vivo at 100 mg/kg [1]?
A: 27.3%

Q: What about the inhibition in vivo at 50 mg/kg [9] of the same molecule?
A: 17.5%

Q: And the inhibition in vivo at 100 mg/kg [10]?
A: 32%

Q: And the inhibition in vivo at 25 mg/kg [11]?
A: 24.6%

Q: What about the inhibition in vivo at 70 mg/kg [2] of the same molecule?
A: 81.5%

Q: What about the inhibition in vivo at 50 mg/kg [12] of the same molecule?
A: 15.6%

Q: What about the inhibition in vivo at 100 mg/kg [13] of the same molecule?
A: 54.5%

Q: What about the inhibition [14] of the same molecule?
A: Dose-dependent effect

Q: And the inhibition in vivo at 25 mg/kg [15]?
A: 5.75%

Q: `COc1ccc(CN2CCC3OC(C)(C)[C@@H]4CC(=O)[C@@]5(C)C6=CC(=O)O[C@@H](c7ccoc7)[C@]6(C)CC[C@@H]5C34C2)cc1` (stereo partly specified) was tested. Which inhibition in vivo at 100 mg/kg [1] did it give?
A: 32.5%

Q: What about the inhibition in vivo at 70 mg/kg [2] of the same molecule?
A: 40%

Q: With `CC1(C)O[C@H]2CC(=O)OC[C@]23[C@H]2CC[C@@]4(C)[C@H](c5ccoc5)OC(=O)[C@H]5O[C@]54[C@]2(C)C(=O)C[C@@H]13` [LIMONIN] as the molecule, how does the inhibition in vivo at 50 mg/kg [4] read?
A: 22%

Q: And the inhibition in vivo at 50 mg/kg [8]?
A: 57.3%

Q: And the inhibition in vivo at 100 mg/kg [1]?
A: 14.4%

Q: What about the inhibition in vivo at 50 mg/kg [9] of the same molecule?
A: 26.3%

Q: And the inhibition in vivo at 70 mg/kg [2]?
A: 44.2%

Q: Which inhibition in vivo at 100 mg/kg [1] does the source give for `COc1ccc(CCNCCC2OC(C)(C)[C@@H]3CC(=O)[C@]4(C)[C@H](CC[C@@]5(C)[C@H](c6ccoc6)OC(=O)[C@H]6O[C@]654)C23CO)cc1OC` (stereo partly specified) here?
A: 26.7%

Q: And the inhibition in vivo at 70 mg/kg [2]?
A: 11.2%

Q: With `COc1cccc(CCNCCC2OC(C)(C)[C@@H]3CC(=O)[C@@]4(C)C5=CC(=O)O[C@@H](c6ccoc6)[C@]5(C)CC[C@@H]4C23CO)c1` (stereo partly specified) as the molecule, how does the inhibition in vivo at 100 mg/kg [3] read?
A: 35.3%

Q: And the inhibition in vivo at 50 mg/kg [4]?
A: 27.3%

Q: What about the inhibition in vivo at 25 mg/kg [5] of the same molecule?
A: 51.5%

Q: What about the inhibition in vivo at 100 mg/kg [6] of the same molecule?
A: 65.3%

Q: And the inhibition in vivo at 25 mg/kg [7]?
A: 12%

Q: What about the inhibition in vivo at 50 mg/kg [8] of the same molecule?
A: 55.6%

Q: And the inhibition in vivo at 100 mg/kg [1]?
A: 51.5%

Q: What about the inhibition in vivo at 50 mg/kg [9] of the same molecule?
A: 24.1%

Q: And the inhibition in vivo at 100 mg/kg [10]?
A: 27.5%

Q: What about the inhibition in vivo at 25 mg/kg [11] of the same molecule?
A: 17.6%

Q: And the inhibition in vivo at 70 mg/kg [2]?
A: 52.6%

Q: What about the “fold change (FC)” value [16] of the same molecule?
A: 5

Q: And the inhibition in vivo at 100 mg/kg [13]?
A: 59.8%

Q: And the inhibition [14]?
A: Dose-dependent effect

Q: And the inhibition in vivo at 25 mg/kg [15]?
A: 5.43%

Q: With `COc1ccc2cc([C@H](C)C(=O)O)ccc2c1` [NAPROXEN] as the molecule, how does the inhibition in vivo at 150 mg/kg [17] read?
A: 25%

Q: How did the inhibition in vivo at 100 mg/kg [1] turn out when `CC1(C)OC(CCNCc2ccc(F)cc2)C2(CO)[C@H]3CC[C@@]4(C)[C@H](c5ccoc5)OC(=O)[C@H]5O[C@]54[C@]3(C)C(=O)C[C@@H]12` (stereo partly specified) was run?
A: 27.4%

Q: What about the inhibition in vivo at 70 mg/kg [2] of the same molecule?
A: 63.8%
